The values that follow come from ChEMBL document CHEMBL1240409, “Design, synthesis and evaluation of (E)-alpha-benzylthio chalcones as novel inhibitors of BCR-ABL kinase” (Bioorg Med Chem, 2010).

One experiment deals with K562. The experiment is described as follows: Growth inhibition of human K562 cells expressing p210Bcr/Abl after 96 hrs by trypan blue exclusion assay. It is filed as functional, cell-based. The following applies: K562, 96 h. In a few lines:
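K562 cells were kept in RPMI with 10% FBS and penicillin–streptomycin at 37 °C under 5% CO2. Cells were seeded at 1 × 10^5 cells/mL with a range of compound concentrations, using DMSO as the negative control. After 96 h, viability was counted by Trypan blue exclusion and expressed as percent of DMSO control to derive GI50.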

The next experiment deals with DU-145. Description: Growth inhibition of human DU145 cells after 96 hrs by trypan blue exclusion assay. It is filed as functional. The following applies: DU-145, 96 h.

On to `COc1ccc(/C=C(/Sc2ccc(C)cc2)C(=O)c2ccc(Cl)cc2)cc1`, for which the GI50 in the experiment on K562 and in the experiment on DU-145 was 1 µM each time.

For the compound `Cc1cc(C)cc(/C=C(/SCc2ccc(F)cc2)C(=O)c2ccc(Br)cc2)c1`, the GI50 worked out at 1 µM with K562 and 10 µM in the experiment on DU-145.

With `O=C(/C(=C\c1ccc(Br)cc1)Sc1ccc(Br)cc1)c1ccc(Cl)cc1`, the GI50 with K562 and with DU-145 was 1 µM each time.

With `Cc1ccc(/C=C(/SCc2ccc(Cl)cc2)C(=O)c2ccc([N+](=O)[O-])cc2)s1`, the GI50 in the experiment with K562 and in the experiment with DU-145 was 25 µM in each case.

In the case of `Cc1ccc(/C=C(/SCc2ccc(Cl)cc2Cl)C(=O)c2ccc(Cl)cc2)s1`, the GI50 in the experiment with K562 and in the experiment with DU-145 was 50 µM each time.

`COc1ccccc1/C=C(/Sc1ccc(C)cc1)C(=O)c1ccc(Br)cc1`: the results for the GI50 in the experiment with K562 and in the experiment with DU-145 were 1 µM and 9 µM, respectively.

On to `O=C(/C(=C\c1ccc[nH]1)SCc1ccc(Cl)cc1)c1ccc(Cl)cc1`, for which the GI50 with K562 and with DU-145 was 10 µM each time.

With `O=C(O)c1ccc(C(=O)/C(=C\c2ccc(Cl)c([N+](=O)[O-])c2)SCc2ccc(C(F)(F)F)cc2)cc1`, the GI50 in the experiment with K562 and in the experiment with DU-145 was 1 µM each time.

With `COc1ccc(/C=C(/SCc2ccc(Cl)cc2)C(=O)c2ccc(C(=O)O)cc2)cc1`, the GI50 with K562 and in the experiment with DU-145 was 10 µM each time.

For the compound `O=C(/C(=C\c1c(O)cc(O)cc1O)S(=O)(=O)c1ccccc1Br)c1ccc(Br)cc1`, the GI50 in the experiment with K562 and with DU-145 was 50 µM throughout.

Take `Cc1ccc(CS(=O)(=O)/C(=C/c2cc(C)cc(C)c2)C(=O)c2ccc(Cl)cc2)cc1`: the GI50 with K562 and in the experiment with DU-145 was 10 µM in each case.

For the compound `Cc1ccc(S/C(=C/c2cnc3ccccc3c2)C(=O)c2ccc(Cl)cc2)cc1`, the GI50 in the experiment on K562 and with DU-145 was above 100 µM each time.

As for `O=C(/C(=C\c1ccc(F)cc1F)S(=O)(=O)c1ccc(Cl)cc1)c1ccc(Br)cc1`, the GI50 in the experiment on K562 and in the experiment with DU-145 was 25 µM each time.

On to `COc1cc(C(=O)/C(=C\c2ccc([N+](=O)[O-])c(O)c2)SCc2ccc(Br)cc2)cc(OC)c1OC`, for which the GI50 in the experiment with K562 and in the experiment on DU-145 was 1 µM in each case.

In the case of `COc1ccc(S/C(=C/c2ccc(C)s2)C(=O)c2ccc(Cl)cc2)cc1`, the GI50 in the experiment on K562 and with DU-145 was 50 µM each time.

On to `Cc1ccc(S/C(=C/c2ccc(Oc3ccccc3)cc2)C(=O)c2ccc(Br)cc2)cc1`, for which the results for the GI50 in the experiment with K562 and in the experiment with DU-145 were above 100 µM and 1 µM, respectively.

On to `Cc1ccc(C)c(/C=C(\C(=O)c2ccc(Cl)cc2)S(=O)(=O)c2ccc(Br)cc2)c1`, for which the GI50 in the experiment with K562 and with DU-145 was 1 µM in each case.

Take `O=C(/C(=C\c1cc(Cl)cc(Cl)c1Cl)SCc1ccc(Cl)cc1)c1ccc(Br)cc1`: the GI50 in the experiment on K562 and in the experiment with DU-145 was 1 µM in each case.

Take `COc1ccccc1/C=C(/Sc1ccc(Br)cc1)C(=O)c1ccc(Cl)cc1`: the GI50 in the experiment with K562 and in the experiment on DU-145 was 10 µM each time.

As to `Cc1ccc(S/C(=C/c2ccc(N(C)C)cc2)C(=O)c2ccc(Br)cc2)cc1`, the GI50 with K562 was 50 µM; in the experiment on DU-145, above 100 µM.

Consider `Cc1ccc(C)c(/C=C(/SCc2ccc(Cl)cc2)C(=O)c2ccc(Cl)cc2)c1`, for which the GI50 in the experiment on K562 and in the experiment on DU-145 was 10 µM each time.

For `Cc1ccc(CS/C(=C/c2cc(C)ccc2C)C(=O)c2ccc(Cl)cc2)cc1`, the GI50 in the experiment on K562 and in the experiment with DU-145 was 10 µM throughout.

For the compound `COc1cc(OC)c(/C=C(/SCc2ccc(Cl)cc2Cl)C(=O)c2ccc(Cl)cc2)c(OC)c1`, the GI50 with K562 is 25 µM; with DU-145, 1 µM.

As for `Cc1ccc(C)c(/C=C(/Sc2ccc(Br)cc2)C(=O)c2ccc(Cl)cc2)c1`, the GI50 in the experiment with K562 and with DU-145 was 10 µM in each case.

Consider `O=C(/C(=C\c1ccc(Br)cc1)Sc1ccccc1Br)c1ccc(Br)cc1`, for which the GI50 in the experiment with K562 came to 8 µM; in the experiment on DU-145 it was 1 µM.

On to `O=C(/C(=C\c1ccc(O)c([N+](=O)[O-])c1)SCc1ccc(Br)cc1)c1ccc(Cl)cc1Cl`, for which the GI50 in the experiment on K562 was determined as 1 µM; in the experiment on DU-145, 10 µM.

The term GI50 denotes the concentration that inhibits growth by half. A high value points to lower sensitivity of the cells.
